According to ChEMBL document CHEMBL2177058 (J Med Chem, 2012):
Calls of active or inactive are those of the source. The rule behind the calls is not given here.

What was measured:
D(2) dopamine receptor = D(2) dopamine receptor (Homo sapiens, UniProt P14416); assay: biochemical; type: cell-based, CHOp
[1] = molecular target: Delta-type opioid receptor (Homo sapiens, UniProt P41143); assay: Displacement of [3H]pCl-DPDPE from human delta opioid receptor expressed in CHO cell membranes incubated for 60 mins by liquid scintillation counting
D(3) dopamine receptor = D(3) dopamine receptor (Homo sapiens, UniProt P35462); assay: Displacement of [3H]YM-09151-2 from human dopamine D3 receptor expressed in CHOp cells; type: cell-based
D(1A) dopamine receptor = D(1A) dopamine receptor (Homo sapiens, UniProt P21728); assay: Displacement of [3H]SCH-23390 from human dopamine D1 receptor expressed in LHD1 cells; type: cell-based
[2] = molecular target: T1, Kappa-type opioid receptor (Homo sapiens, UniProt P41145); assay: Agonist activity at human kappa opioid receptor expressed in CHO cell membranes incubated for 60 mins by [35S]GTPgammaS binding assay; type: functional
[3] = molecular target: T1, Kappa-type opioid receptor; assay: Displacement of [3H]U69,593 from human kappa opioid receptor expressed in CHO cell membranes incubated for 60 mins by liquid scintillation counting
Mu-type opioid receptor = Mu-type opioid receptor (Homo sapiens, UniProt P35372); assay: Displacement of [3H]DAMGO from human mu opioid receptor expressed in CHO cell membranes incubated for 60 mins by liquid scintillation counting
Mus musculus [4] = assay: Analgesic activity in CD1 mouse assessed as inhibition of acetic acid induced writhing at 2.5 mg/kg, sc dosed 30 mins before acetic acid challenge in presence of 20 mg/kg, sc KOP receptor antagonist nor-BNI; type: functional, organism-based
Mus musculus [5] = assay: Analgesic activity in CD1 mouse assessed as inhibition of acetic acid induced writhing dosed subcutaneously 30 mins before acetic acid challenge; type: functional
Procedure, shortened: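 Mice received the drug subcutaneously across a range of doses, then underwent the acetic acid induced writhing test. Inhibition of writhing was scored against a control group. Data are mean SEM, n = 5−6 mice per group. ED₅₀ was taken from the dose–response curve.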

[6] = molecular target: Kappa-type opioid receptor (Cavia porcellus, UniProt P41144); assay: Displacement of [3H]ethylketocyclazocine from kappa opioid receptor in guinea pig brain
Chain of Kappa-type opioid receptor (Cavia porcellus, UniProt P41144) (P41144 whole entry): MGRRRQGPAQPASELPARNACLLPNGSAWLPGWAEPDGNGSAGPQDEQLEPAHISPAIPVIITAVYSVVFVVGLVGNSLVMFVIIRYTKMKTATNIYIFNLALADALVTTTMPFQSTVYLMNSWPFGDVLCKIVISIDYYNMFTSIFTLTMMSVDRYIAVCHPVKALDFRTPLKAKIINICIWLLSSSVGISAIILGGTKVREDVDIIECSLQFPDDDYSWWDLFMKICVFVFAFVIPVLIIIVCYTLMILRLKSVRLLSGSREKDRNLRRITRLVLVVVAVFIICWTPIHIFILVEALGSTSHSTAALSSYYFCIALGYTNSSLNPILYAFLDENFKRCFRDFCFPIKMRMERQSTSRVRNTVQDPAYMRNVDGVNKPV

Chain of D(3) dopamine receptor (P35462 whole entry): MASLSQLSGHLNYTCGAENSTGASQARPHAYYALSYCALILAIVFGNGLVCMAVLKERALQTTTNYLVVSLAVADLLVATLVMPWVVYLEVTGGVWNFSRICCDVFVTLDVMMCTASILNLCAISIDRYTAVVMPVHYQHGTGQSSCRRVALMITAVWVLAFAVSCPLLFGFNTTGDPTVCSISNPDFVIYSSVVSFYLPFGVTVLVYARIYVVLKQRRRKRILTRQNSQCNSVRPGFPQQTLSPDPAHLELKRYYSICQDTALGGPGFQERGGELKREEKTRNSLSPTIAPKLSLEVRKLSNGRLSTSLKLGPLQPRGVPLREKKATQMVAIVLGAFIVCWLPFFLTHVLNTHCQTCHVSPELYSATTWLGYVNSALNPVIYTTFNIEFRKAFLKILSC
Chain of D(2) dopamine receptor (P14416 whole entry): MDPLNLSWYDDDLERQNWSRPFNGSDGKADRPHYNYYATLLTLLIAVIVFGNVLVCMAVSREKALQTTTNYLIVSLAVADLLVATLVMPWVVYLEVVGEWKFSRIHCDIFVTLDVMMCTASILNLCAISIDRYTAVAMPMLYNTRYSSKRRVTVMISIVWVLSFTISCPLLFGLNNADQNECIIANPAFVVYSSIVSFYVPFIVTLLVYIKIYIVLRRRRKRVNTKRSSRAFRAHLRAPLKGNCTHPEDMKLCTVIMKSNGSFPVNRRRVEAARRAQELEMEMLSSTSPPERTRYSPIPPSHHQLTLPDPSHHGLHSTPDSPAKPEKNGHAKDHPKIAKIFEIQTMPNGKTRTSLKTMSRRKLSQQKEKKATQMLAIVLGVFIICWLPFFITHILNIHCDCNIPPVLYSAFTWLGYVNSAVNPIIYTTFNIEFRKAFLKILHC
T1 sequence (P41145 whole entry): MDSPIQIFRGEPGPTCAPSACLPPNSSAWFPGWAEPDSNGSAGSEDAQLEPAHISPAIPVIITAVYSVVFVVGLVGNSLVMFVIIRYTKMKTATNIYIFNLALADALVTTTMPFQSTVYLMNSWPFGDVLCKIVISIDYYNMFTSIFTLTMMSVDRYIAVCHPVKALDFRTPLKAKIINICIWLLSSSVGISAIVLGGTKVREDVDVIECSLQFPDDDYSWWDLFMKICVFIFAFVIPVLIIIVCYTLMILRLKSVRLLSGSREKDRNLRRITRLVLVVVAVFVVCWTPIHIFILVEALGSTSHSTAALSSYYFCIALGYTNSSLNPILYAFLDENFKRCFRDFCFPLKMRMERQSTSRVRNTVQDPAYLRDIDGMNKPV
Chain of Mu-type opioid receptor (P35372 whole entry): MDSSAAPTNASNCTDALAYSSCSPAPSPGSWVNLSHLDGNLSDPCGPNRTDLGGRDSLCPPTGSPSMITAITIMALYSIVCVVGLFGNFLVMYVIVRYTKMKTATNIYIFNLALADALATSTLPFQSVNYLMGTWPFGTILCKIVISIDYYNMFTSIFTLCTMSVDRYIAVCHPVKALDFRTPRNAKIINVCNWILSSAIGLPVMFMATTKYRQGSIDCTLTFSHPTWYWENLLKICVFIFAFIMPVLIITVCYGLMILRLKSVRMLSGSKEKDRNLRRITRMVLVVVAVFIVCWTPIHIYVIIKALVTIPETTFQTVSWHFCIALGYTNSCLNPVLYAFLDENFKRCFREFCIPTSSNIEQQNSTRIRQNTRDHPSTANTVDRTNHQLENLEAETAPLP
Chain of Delta-type opioid receptor (P41143 whole entry): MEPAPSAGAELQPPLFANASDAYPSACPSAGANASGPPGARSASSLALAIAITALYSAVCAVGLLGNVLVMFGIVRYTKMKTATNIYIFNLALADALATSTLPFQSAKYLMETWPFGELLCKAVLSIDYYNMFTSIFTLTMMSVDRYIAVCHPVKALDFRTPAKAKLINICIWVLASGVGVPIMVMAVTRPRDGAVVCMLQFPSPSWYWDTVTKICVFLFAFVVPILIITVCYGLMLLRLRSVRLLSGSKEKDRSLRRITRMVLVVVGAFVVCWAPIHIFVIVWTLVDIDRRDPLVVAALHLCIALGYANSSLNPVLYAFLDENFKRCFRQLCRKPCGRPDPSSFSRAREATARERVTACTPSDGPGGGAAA
Chain of D(1A) dopamine receptor (P21728 whole entry): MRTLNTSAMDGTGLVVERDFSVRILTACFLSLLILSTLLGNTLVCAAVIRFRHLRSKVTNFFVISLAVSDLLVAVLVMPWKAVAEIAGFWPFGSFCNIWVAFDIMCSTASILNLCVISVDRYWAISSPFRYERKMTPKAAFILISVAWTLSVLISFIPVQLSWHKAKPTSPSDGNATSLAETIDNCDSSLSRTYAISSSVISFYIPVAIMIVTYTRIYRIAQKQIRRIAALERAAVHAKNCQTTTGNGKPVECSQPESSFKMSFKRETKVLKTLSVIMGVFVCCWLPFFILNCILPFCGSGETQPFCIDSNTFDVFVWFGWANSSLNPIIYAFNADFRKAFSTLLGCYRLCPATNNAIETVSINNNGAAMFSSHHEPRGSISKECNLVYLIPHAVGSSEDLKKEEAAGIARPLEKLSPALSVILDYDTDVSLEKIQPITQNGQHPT

With `Oc1cccc(CCN(CCc2ccccc2)CC2CC2)c1` the Ki (D(2) dopamine receptor) was 118 nM, the Ki [1] was > 10000 nM and the Ki (D(3) dopamine receptor) was 168 nM. For the same compound, the Ki (D(1A) dopamine receptor) was > 10000 nM.
Work on `CCCCCN(CCc1ccccc1)CCc1cccc(O)c1` yielded a Ki (D(2) dopamine receptor) of 1420 nM, a Ki [1] of 1320 nM and a Ki (D(3) dopamine receptor) of 1100 nM. The Ki (D(1A) dopamine receptor) was > 10000 nM, the EC50 [2] was 86.4 nM and the Ki [3] was 12.6 nM. For the same compound, the Ki (Mu-type opioid receptor) was 325 nM.
In the case of `Oc1cccc(CCN(CCc2ccccc2)CC2CCC2)c1`, the Ki (D(2) dopamine receptor) is reported as 450 nM, the Ki [1] is reported as > 10000 nM and the Activity (Mus musculus [4]) is reported as “inactive”. The Ki (D(3) dopamine receptor) was 282 nM, the Ki (D(1A) dopamine receptor) was > 10000 nM and the Activity (Mus musculus [5]) was “Dose-dependent effect”. It also gave an ED50 (Mus musculus [5]; CD1, sc) of 1.91 mg/kg.
Compound `CCCCCCN(CCc1ccccc1)CCc1cccc(O)c1` has a Ki (D(2) dopamine receptor) of 831 nM, a Ki [1] of 3570 nM and a Ki (D(3) dopamine receptor) of 1150 nM. The Ki (D(1A) dopamine receptor) was > 10000 nM, the EC50 [2] was 647 nM and the Ki [3] was 141 nM. For the same compound, the Ki (Mu-type opioid receptor) was 788 nM.
`CCCCN(CCc1ccccc1)CCc1cccc(O)c1` gave a Ki (D(2) dopamine receptor) of 1230 nM, a Ki [1] of 2430 nM and a Ki (D(3) dopamine receptor) of 1150 nM. For the same compound, the Ki (D(1A) dopamine receptor) was > 10000 nM, the EC50 [2] was 46.2 nM and the Ki [3] was 10.9 nM. It also gave a Ki (Mu-type opioid receptor) of 412 nM.
`CCCN(CCc1ccccc1)CCc1cccc(O)c1` was tested, and the Ki (D(2) dopamine receptor) was 64.4 nM, the Ki [1] was 3710 nM and the Ki (D(3) dopamine receptor) was 21.8 nM. The Ki (D(1A) dopamine receptor) was > 10000 nM, the EC50 [2] was 49.1 nM and the IC50 [6] was 57 nM. The Ki [3] was 8.13 nM and the Ki (Mu-type opioid receptor) was 594 nM.
